The values that follow come from ChEMBL document CHEMBL1914430, “Synthesis of some new 1,3,5-trisubstituted pyrazolines bearing benzene sulfonamide as anticancer and anti-inflammatory agents” (Bioorg Med Chem Lett, 2011).

Holding throughout (format): functional
In one test the test system is UACC-257. Kind of test: Anticancer activity against human UACC257 cells after 48 hrs. As to conditions: UACC-257, 48 h. An outline of the steps: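 NCI ~60 human tumour cell line panel with a 48 h incubation. GI50 is the concentration giving a 50% fall in net growth, TGI gives total growth inhibition, and LC50 gives a net 50% loss of initial cells. An effect not reached or exceeded is reported as greater or less than the highest or lowest concentration tested.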

In the next test the test system is CAKI-1. Kind of test: Anticancer activity against human Caki1 cells after 48 hrs. As to conditions: CAKI-1, 48 h. The method in brief:
(§1)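 NCI Drug Evaluation Branch 60-cell-line screen across leukemia, melanoma, lung, colon, CNS, ovarian, renal, prostate and breast panels. The incubation period is 48 h. Parameters are derived from dose–response data: GI50 is the concentration giving 50% decrease in net growth, TGI is total growth inhibition, and LC50 is net 50% loss of initial cells. Values beyond the tested range are reported as greater or less than the maximum or minimum concentration.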

The subject of another test is HT-29. In words: Anticancer activity against human HT-29 cells after 48 hrs. To be noted: HT-29, 48 h; for CC50: read-out: LC50 (the source's name). An outline of the steps:
as §1

Usually GI50 stands for the concentration that inhibits growth by half. Low readings indicate greater sensitivity of the cells, high ones lower sensitivity of the cells. One may read the LC50 as the concentration that kills 50% of the test population. Lower therefore signals a more lethal substance. For orientation: TGI means the concentration giving total growth inhibition. Lower therefore signals greater sensitivity of the cells. In the test on UACC-257, `Cc1cc(O)c(C2=NN(c3ccc(S(N)(=O)=O)cc3)C(c3ccccc3Cl)C2)cc1Cl` (stereo not given) registered a GI50 of 11.8 µM, an LC50 greater than 100 µM and a TGI of 79.6 µM. Further, in the test on CAKI-1, the GI50 came out at 1.78 µM, the LC50 (concentration giving 50% net loss of initial cells) is 8.95 µM and total growth inhibition (TGI) required 3.99 µM. Also, in the test with HT-29, it took 1.92 µM to inhibit growth by half (GI50), the TGI came out at 3.63 µM and the CC50 came out at 6.83 µM.

In the test with UACC-257, `COc1ccc(C2CC(c3cc(Cl)c(C)cc3O)=NN2c2ccc(S(N)(=O)=O)cc2)cc1OC` (stereo not given) displayed a GI50 of 4.22 µM, an LC50 greater than 100 µM and a TGI of 19.7 µM. In the test with CAKI-1, this molecule had a GI50 of 2.78 µM and an LC50 (concentration giving 50% net loss of initial cells) greater than 100 µM. In the test on HT-29, the GI50 worked out at 2.24 µM, net growth stopped (TGI) at 6.48 µM and the CC50 came to 36.9 µM.

Regarding `Cc1cc(O)c(C2=NN(c3ccc(S(N)(=O)=O)cc3)C(c3ccccc3O)C2)cc1Cl` (stereo not given), in the test with UACC-257, it took 6.92 µM to inhibit growth by half (GI50), the LC50 is 59 µM and the TGI turned out to be 22.1 µM. In the test with CAKI-1, this molecule displayed a GI50 of 1.56 µM, an LC50 (concentration giving 50% net loss of initial cells) of 16.6 µM and a TGI of 4.44 µM. In the test with HT-29, growth was halved (GI50) at 2.37 µM, the TGI stood at 5.1 µM and the CC50 turned out to be 12.9 µM.

In the case of `Cc1cc(O)c(C2=NN(c3ccc(S(N)(=O)=O)cc3)C(/C=C/c3ccccc3)C2)cc1Cl` (stereo not given), in the test on UACC-257, halving of growth (GI50) required 14.5 µM, the LC50 was greater than 100 µM and the TGI came out at 45.7 µM. In the test with CAKI-1, this molecule showed a GI50 of 15.3 µM, an LC50 (concentration giving 50% net loss of initial cells) greater than 100 µM and a TGI of 87.7 µM. Moreover, in the test on HT-29, the GI50 amounted to 3.73 µM, the TGI stood at 14.7 µM and the CC50 amounted to 38.3 µM.
